Holding throughout (assay type): functional
Test [1] relates to Bromus diandrus var. rigidus. In words: Herbicidal activity against ALS-inhibiting herbicide-resistant two-leaf stage Bromus diandrus var. rigidus biotype R6 seedlings exposed to compound spraying measured 28 days after compound spraying. The gist of the method: (§1)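 Seedlings germinated on 1% water agar (7–10 days, ambient) were sprayed at the 2–3-leaf stage with a sulfonylurea at 1.875–240 g ha−1, with no malathion. Percent survival was scored with three replicate treatments. LD50 came from non-linear regression, and R/S is the ratio of resistant to susceptible LD50.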

In test [2] the test system is Bromus diandrus var. rigidus. As to the kind of experiment: Resistance index, ratio of LD50 for ALS-inhibiting herbicide-resistant two-leaf stage Bromus diandrus var. rigidus biotype R6 to ALS-inhibiting herbicide-susceptible two-leaf stage Bromus diandrus var. rigidus. The procedure, abridged:
as §1

For test [3], the system named is Bromus diandrus var. rigidus. As to the kind of experiment: Resistance index, ratio of LD50 for ALS-inhibiting herbicide-resistant two-leaf stage Bromus diandrus var. rigidus biotype R4 to ALS-inhibiting herbicide-susceptible two-leaf stage Bromus diandrus var. rigidus. The procedure, abridged: as §1
Test [4] deals with Bromus diandrus var. rigidus. In words: Herbicidal activity against ALS-inhibiting herbicide-susceptible two-leaf stage Bromus diandrus var. rigidus seedlings exposed to compound spraying measured 28 days after compound spraying. The gist of the method:
as §1

For test [5], the system named is Bromus diandrus var. rigidus. As to the kind of experiment: Resistance index, ratio of LD50 for ALS-inhibiting herbicide-resistant two-leaf stage Bromus diandrus var. rigidus biotype R1 to ALS-inhibiting herbicide-susceptible two-leaf stage Bromus diandrus var. rigidus. The gist of the method: as §1
The subject of test [6] is Bromus diandrus var. rigidus. As to the kind of experiment: Herbicidal activity against ALS-inhibiting herbicide-resistant two-leaf stage Bromus diandrus var. rigidus biotype R1 seedlings exposed to compound spraying measured 28 days after compound spraying. The gist of the method:
as §1

The test system of test [7] is Bromus diandrus var. rigidus. As to the kind of experiment: Resistance index, ratio of LD50 for ALS-inhibiting herbicide-resistant two-leaf stage Bromus diandrus var. rigidus biotype R5 to ALS-inhibiting herbicide-susceptible two-leaf stage Bromus diandrus var. rigidus. The procedure, abridged:
as §1

For test [8], the system named is Bromus diandrus var. rigidus. In words: Resistance index, ratio of LD50 for ALS-inhibiting herbicide-resistant two-leaf stage Bromus diandrus var. rigidus biotype R3 to ALS-inhibiting herbicide-susceptible two-leaf stage Bromus diandrus var. rigidus. The procedure, abridged: as §1
Test [9] concerns Bromus diandrus var. rigidus. As to the kind of experiment: Herbicidal activity against ALS-inhibiting herbicide-resistant two-leaf stage Bromus diandrus var. rigidus biotype R4 seedlings exposed to compound spraying measured 28 days after compound spraying. The procedure, abridged:
as §1

Test [10] concerns Bromus diandrus var. rigidus. As to the kind of experiment: Resistance index, ratio of LD50 for ALS-inhibiting herbicide-resistant two-leaf stage Bromus diandrus var. rigidus biotype R2 to ALS-inhibiting herbicide-susceptible two-leaf stage Bromus diandrus var. rigidus. The gist of the method:
as §1

Test [11] concerns Bromus diandrus var. rigidus. As to the kind of experiment: Herbicidal activity against ALS-inhibiting herbicide-resistant two-leaf stage Bromus diandrus var. rigidus biotype R3 seedlings exposed to compound spraying measured 28 days after compound spraying. The procedure, abridged: as §1
The subject of test [12] is Bromus diandrus var. rigidus. In words: Herbicidal activity against ALS-inhibiting herbicide-resistant two-leaf stage Bromus diandrus var. rigidus biotype R2 seedlings exposed to compound spraying measured 28 days after compound spraying. The gist of the method: as §1
Test [13] relates to Bromus diandrus var. rigidus. As to the kind of experiment: Herbicidal activity against ALS-inhibiting herbicide-resistant two-leaf stage Bromus diandrus var. rigidus biotype R5 seedlings exposed to compound spraying measured 28 days after compound spraying. The gist of the method:
as §1

Turning to `Cc1cc(C)nc(NC(=O)NS(=O)(=O)c2ccccc2C(=O)O)n1` [SULFOMETURON], the LD50 stood at 41 g/ha in [1]; 10 g/ha in [4]; 30 g/ha in test [6]; 30 g/ha in test [9]; 31 g/ha in test [11]; 33 g/ha in test [12]. Further, the LD50 in test [13] is on record as 38 g/ha. In addition, the Ratio in [2] came out at 4.1; in [3], 3; in test [5] it was 3; in test [7], 3.8; in test [8] it was 3.1; in test [10] it was 3.3.
